From ChEMBL document CHEMBL1141286, “Benzochromenones from the marine crinoid Comantheria rotula inhibit hypoxia-inducible factor-1 (HIF-1) in cell-based reporter assays and differentially suppress the growth of certain tumor cell lines” (J Nat Prod, 2007)
Calls of active or inactive are those of the source. No cut-off for these calls is given here.

Assays:
[1] = test system: KM12; experiment: Growth inhibition of human KM12 cells; type: functional
[2] = test system: COLO 205; experiment: Growth inhibition of human COLO205 cells; type: functional
[3] = test system: PC-3; experiment: Growth inhibition of human PC3 cells; type: functional
[4] = test system: ACHN; experiment: Growth inhibition of human ACHN cells; type: functional
[5] = test system: OVCAR-4; experiment: Growth inhibition of human OVACAR4 cells; type: functional
[6] = test system: HT-29; experiment: Growth inhibition of human HT29 cells; type: functional
[7] = test system: SF-268; experiment: Growth inhibition of human SF268 cells; type: functional
[8] = test system: CCRF-CEM; experiment: Growth inhibition of human CCRF-CEM cells; type: functional
[9] = test system: SNB-19; experiment: Growth inhibition of human SNB19 cells; type: functional
[10] = test system: NCI-H522; experiment: Growth inhibition of human NCI-H522 cells; type: functional
[11] = test system: TK-10; experiment: Growth inhibition of human TK10 cells; type: functional
[12] = test system: NCI-H460; experiment: Growth inhibition of human NCI-H460 cells; type: functional
[13] = test system: Malme-3M; experiment: Growth inhibition of human MALME-3M cells; type: functional
[14] = test system: T47D; experiment: Growth inhibition of human T47D cells; type: functional
[15] = test system: UO-31; experiment: Growth inhibition of human UO31 cells; type: functional
[16] = test system: RXF 393; experiment: Growth inhibition of human RXF393 cells; type: functional
[17] = test system: NCI-H226; experiment: Growth inhibition of human NCI-H226 cells; type: functional
[18] = test system: SF-295; experiment: Growth inhibition of human SF295 cells; type: functional
[19] = test system: UACC-62; experiment: Growth inhibition of human UACC62 cells; type: functional
[20] = test system: SN12C; experiment: Growth inhibition of human SN12C cells; type: functional
[21] = test system: MCF7; experiment: Growth inhibition of human MCF7 cells; type: functional
[22] = test system: SK-MEL-28; experiment: Growth inhibition of human SK-MEL28 cells; type: functional
[23] = test system: HCC 2998; experiment: Growth inhibition of human HCC2998 cells; type: functional
[24] = test system: UACC-257; experiment: Growth inhibition of human UACC257 cells; type: functional
[25] = test system: SK-MEL-5; experiment: Growth inhibition of human SK-MEL5 cells; type: functional
[26] = test system: Hs-578T; experiment: Growth inhibition of human HS578T cells; type: functional
[27] = test system: T47D; experiment: Inhibition of 1,10-phenanthroline-induced VEGF protein secretion in human T47D cells at 10 uM after 16 hrs by ELISA; type: functional, cell-based
How it was run: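 T47D cells stimulated with 1,10-phenanthroline, compound at 10 μM; secreted VEGF in conditioned media by ELISA, normalized to cell-lysate protein.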

[28] = test system: HCT-116; experiment: Growth inhibition of human HCT116 cells; type: functional
[29] = test system: SR; experiment: Growth inhibition of human SR cells; type: functional
[30] = target: Hypoxia inducible factors; HIF-1-alpha, HIF-2-alpha (Homo sapiens, UniProt Q16665+Q99814); experiment: Inhibition of HIF1 activation in human T47D cells by TK-luciferase assay; type: cell-based
How it was run: (§1)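 HIF-1 reporter (pHRE-TK-Luc) assays in transfected PC-3 or T47D cells; HIF-1 induced by hypoxia or by the hypoxia mimetic 1,10-phenanthroline (10 μM); compounds at half-log concentrations; luciferase activity measured; IC50 from experiments in triplicate.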

[31] = Inhibition of HIF1 activation in PC3 cells by TK-luciferase assay; type: cell-based; settings: Homo sapiens, PC-3; how it was run: as §1
[32] = Inhibition of 1,10-phenanthroline-induced HIF1 activation in T47D cells by TK-luciferase assay; type: cell-based; settings: Homo sapiens; how it was run: as §1
[33] = test system: MOLT-4; experiment: Growth inhibition of human MOLT4 cells; type: functional
[34] = test system: SNB-75; experiment: Growth inhibition of human SNB75 cells; type: functional
[35] = test system: MDA-MB-435; experiment: Growth inhibition of human MDA-MB-435 cells; type: functional
[36] = Growth inhibition of human OVACAR3 cells; type: functional
[37] = test system: HL-60; experiment: Growth inhibition of human HL60 cells; type: functional
[38] = test system: A498; experiment: Growth inhibition of human A498 cells; type: functional
[39] = test system: CAKI-1; experiment: Growth inhibition of human CAKI1 cells; type: functional
[40] = read-out: Log LC50 (the source's name) (converted)

COc1cc(O)cc2cc3oc(C)cc(=O)c3c(O)c12
GI50 [1]: 18.6 µM | CC50 [1, 40]: 85.1 µM | TGI ([1]; read-out: Log TGI (converted)): 39.8 µM | GI50 [2]: 20.4 µM | CC50 [2, 40]: > 100 µM | TGI ([2]; read-out: Log TGI (converted)): 55 µM | GI50 [3]: 32.4 µM | LC50 [3]: > 100 µM | TGI ([3]; read-out: Log TGI (converted)): > 100 µM | GI50 [4]: 17 µM | CC50 [4, 40]: > 100 µM | TGI ([4]; read-out: Log TGI (converted)): > 100 µM | GI50 [5]: 45.7 µM | LC50 [5]: > 100 µM | TGI ([5]; read-out: Log TGI (converted)): > 100 µM | GI50 [6]: 29.5 µM | CC50 [6, 40]: > 100 µM | TGI ([6]; read-out: Log TGI (converted)): > 100 µM | GI50 [7]: 30.2 µM | LC50 [7]: > 100 µM | TGI ([7]; read-out: Log TGI (converted)): > 100 µM | GI50 [8]: 30.2 µM | LC50 [8]: > 100 µM | TGI ([8]; read-out: Log TGI (converted)): 100 µM | GI50 [9]: 32.4 µM | LC50 [9]: > 100 µM | TGI ([9]; read-out: Log TGI (converted)): > 100 µM | GI50 [10]: 2.19 µM | CC50 [10, 40]: 93.3 µM | TGI ([10]; read-out: Log TGI (converted)): 22.9 µM | GI50 [11]: 20.4 µM | LC50 [11]: > 100 µM | TGI ([11]; read-out: Log TGI (converted)): 61.7 µM | GI50 [12]: 19.1 µM | CC50 [12, 40]: > 100 µM | TGI ([12]; read-out: Log TGI (converted)): 50.1 µM | GI50 [13]: 35.5 µM | CC50 [13, 40]: > 100 µM | TGI ([13]; read-out: Log TGI (converted)): 95.5 µM | GI50 [14]: 17.8 µM | LC50 [14]: > 100 µM | TGI ([14]; read-out: Log TGI (converted)): > 100 µM | GI50 [15]: 5.13 µM | LC50 [15]: > 100 µM | TGI ([15]; read-out: Log TGI (converted)): 37.2 µM | GI50 [16]: 20.4 µM | LC50 [16]: > 100 µM | TGI ([16]; read-out: Log TGI (converted)): 53.7 µM | GI50 [17]: 22.4 µM | CC50 [17, 40]: > 100 µM | TGI ([17]; read-out: Log TGI (converted)): > 100 µM | GI50 [18]: 30.2 µM | LC50 [18]: > 100 µM | TGI ([18]; read-out: Log TGI (converted)): > 100 µM | GI50 [19]: 29.5 µM | LC50 (lethal concentration, 50% cell kill) [19]: > 100 µM | TGI ([19]; read-out: Log TGI (converted)): > 100 µM | GI50 [20]: 32.4 µM | LC50 [20]: > 100 µM | TGI ([20]; read-out: Log TGI (converted)): > 100 µM | GI50 [21]: 31.6 µM | LC50 [21]: > 100 µM | TGI ([21]; read-out: Log TGI (converted)): > 100 µM | GI50 [22]: 24 µM | CC50 [22, 40]: > 100 µM | TGI ([22]; read-out: Log TGI (converted)): 63.1 µM | GI50 [23]: 24.5 µM | CC50 [23, 40]: > 100 µM | TGI ([23]; read-out: Log TGI (converted)): 64.6 µM | GI50 [24]: 45.7 µM | LC50 [24]: > 100 µM | TGI ([24]; read-out: Log TGI (converted)): > 100 µM | GI50 [25]: 0.457 µM | LC50 [25]: 34.7 µM | TGI ([25]; read-out: Log TGI (converted)): 12 µM | GI50 [26]: 0.589 µM | LC50 [26]: > 100 µM | Activity [27]: inactive | GI50 [28]: 14.5 µM | CC50 [28, 40]: 63.1 µM | TGI ([28]; read-out: Log TGI (converted)): 30.2 µM | GI50 [29]: 15.1 µM | CC50 [29, 40]: > 100 µM | TGI ([29]; read-out: Log TGI (converted)): 41.7 µM | IC50 [30]: 3.4 µM | IC50 [31]: 3.3 µM | IC50 [32]: 0.9 µM | GI50 [33]: 17.8 µM | CC50 [33, 40]: > 100 µM | TGI ([33]; read-out: Log TGI (converted)): 51.3 µM | GI50 [34]: 46.8 µM | LC50 [34]: > 100 µM | TGI ([34]; read-out: Log TGI (converted)): > 100 µM | GI50 [35]: 27.5 µM | LC50 [35]: > 100 µM | TGI ([35]; read-out: Log TGI (converted)): > 100 µM | GI50 [36]: > 100 µM | CC50 [36, 40]: 22.4 µM | TGI ([36]; read-out: Log TGI (converted)): 91.2 µM | GI50 [37]: 20.9 µM | LC50 [37]: 83.2 µM | TGI ([37]; read-out: Log TGI (converted)): 41.7 µM | GI50 [38]: 0.617 µM | LC50 [38]: > 100 µM | TGI ([38]; read-out: Log TGI (converted)): 11.7 µM | GI50 [39]: 42.7 µM | LC50 [39]: > 100 µM | TGI ([39]; read-out: Log TGI (converted)): > 100 µM
